VIM-2 inh: inhibitors of Pseudomonas aeruginosa VIM-2 metallo-beta-lactamase | purified VIM-2, nitrocefin hydrolysis, epi-absorbance fluorescence | inhibition, % at 5.6 µM | actives 0.89% (n = 290,000);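 active = inhibition above the mean of all tested compounds plus 3 SD, cutoff set per screening run, cut at about 7.5% in these data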;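 also: red hydrolysis product quenches plate fluorescence so inhibitors raise well fluorescence; 0% = enzyme with DMSO and 100% = DMSO without enzyme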
PvdQ acylase: blocks Pseudomonas aeruginosa PvdQ acylase activity; inhibition, % at 10 µM; actives 0.063% (n = 340,000); purified PvdQ acylase, fluorescence plate reader; in the data active = inhibition above about 30%, passing the limit was not always enough; inconclusive = no clear call, values can overlap the other calls;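 also: 0% = vehicle neutral wells and 100% = reference inhibitor wells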
IMP-1 inhibitor: inhibitors of Pseudomonas aeruginosa IMP-1 metallo-beta-lactamase | purified IMP-1, nitrocefin hydrolysis, epi-absorbance fluorescence | inhibition, % at 5.6 µM | actives 0.45% (n = 290,000);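 active = inhibition above the mean plus 3 SD of all compounds in the same screening run, cut at about 4.5% in these data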;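 also: 0% = IMP-1 with DMSO and 100% = DMSO wells lacking enzyme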
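System: Purified IMP-1 | Read-out basis: Percent enzyme inhibition | Controls: IMP-1 with DMSO as 0%, enzyme-free DMSO as 100% | Replicates: One well per compound | Doses: 5.6 µM nominal single concentration | Detection: Epi-absorbance fluorescence, 480 nm excitation, 530 nm emission | Incubation: 25 °C, 15 min preincubation, 25 min reaction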
FID counter: fluorescent intercalator displacement, NS3 helicase counter-screen; DNA fluorescent intercalator displacement, fluorescence; AID 1845; actives 0.17% (n = 290,000); inhibition, % at 7.9 µM; in the data active = inhibition above about 37%;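 also: 0% = vehicle and 100% = reference compound; higher means more ethidium bromide displaced from hairpin DNA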
RAD54 inh: blocks human RAD54 Holliday junction branch migration | Q92698 | actives 0.14% (n = 360,000) | inhibition, % at 10.4 µM | FAM/BHQ fluorescence | AID 602329;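 active = mean normalized replicate activity at least 40 and at least half of replicates scoring 40 or more; inconclusive = only one of the two criteria met; inactive = mean below 40 and under half of replicates reaching 40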;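 also: 0% = median of neutral control wells and 100% = median of positive control wells; inhibitors cause a drop in the FAM fluorescence signal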
Target sequence (Q92698 whole entry, looked up): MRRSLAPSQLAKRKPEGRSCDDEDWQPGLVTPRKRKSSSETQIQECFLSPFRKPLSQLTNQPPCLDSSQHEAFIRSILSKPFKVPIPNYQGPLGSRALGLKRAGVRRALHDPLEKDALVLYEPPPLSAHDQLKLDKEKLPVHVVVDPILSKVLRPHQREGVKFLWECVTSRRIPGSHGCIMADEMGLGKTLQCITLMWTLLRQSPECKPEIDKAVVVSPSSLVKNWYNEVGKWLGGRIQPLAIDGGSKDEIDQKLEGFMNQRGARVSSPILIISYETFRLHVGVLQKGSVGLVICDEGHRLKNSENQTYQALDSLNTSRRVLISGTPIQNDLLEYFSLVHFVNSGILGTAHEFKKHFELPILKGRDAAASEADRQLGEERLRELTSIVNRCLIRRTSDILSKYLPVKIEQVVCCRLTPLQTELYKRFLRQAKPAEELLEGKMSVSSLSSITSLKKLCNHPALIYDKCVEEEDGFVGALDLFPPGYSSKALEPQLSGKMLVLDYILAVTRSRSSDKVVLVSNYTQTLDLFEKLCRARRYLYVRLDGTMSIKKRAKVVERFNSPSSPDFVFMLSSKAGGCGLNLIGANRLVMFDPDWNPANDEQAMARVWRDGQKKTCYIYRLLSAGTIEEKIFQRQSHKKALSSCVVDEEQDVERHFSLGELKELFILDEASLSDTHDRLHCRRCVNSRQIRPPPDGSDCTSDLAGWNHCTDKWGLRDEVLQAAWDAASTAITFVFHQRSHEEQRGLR
Rad54 DNA ctr: counter-screen for Rad54 inhibitors: DNA binding compounds. shares compounds with RAD54 inh. Acridine orange-DNA displacement, fluorescence polarization, 20 min. AC50, µM (highest dose often 35 µM), for inactives: top-dose activity change, negative = DNA binding. actives 8% (n = 460). AID 651673;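 active = signal drop giving an AC50 within twice the top valid tested concentration of each sample, actives reach about 35 µM in these data; inactive = activity opposite to expected, plus the rest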;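 also: polarization loss reports compound binding to salmon sperm DNA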
An asterisk follows results filed as active; ? = inconclusive; · = no result given. This is a sample that favours compounds with a hit; in the whole collection about 1% have one here.

SMILES	VIM-2 inh	PvdQ acylase	IMP-1 inhibitor	FID counter	RAD54 inh	Rad54 DNA ctr
COc1ccc(NC(=O)N(C)C[C@H]2Oc3c(NS(=O)(=O)c4c(C)noc4C)cccc3C(=O)N([C@@H](C)CO)C[C@H]2C)cc1	·	·	·	·	1	·
CCC(=O)N[C@@H]1CC[C@@H](CC(=O)OC)O[C@@H]1CO	·	·	·	·	-3	·
Nc1c(C(=O)NCCN2CCOCC2)c2nc3ccccc3nc2n1-c1ccccc1	5	-16	-5	6	52*	1%
COc1ccc2c(c1)c1ncn(CCN3CCCC3)c(=O)c1n2C	3	-16	-1	19	59*	3%
CC(C)CC#Cc1ccc2c(c1)O[C@@H](CN(C)C(=O)Nc1ccccc1)[C@@H](C)CN([C@H](C)CO)S2(=O)=O	·	·	·	·	1	·
COC(=O)c1c(NC(=O)c2ccco2)sc2c1CCN(C(C)C)C2	6	5	-4	12	62*	-9%
CCOCCc1nnc(NC(=O)C(C)Oc2ccccc2)s1 (stereo not given)	1	-7	1	-14	-8	·
CC(C)N1CCc2c(sc(NC(=O)c3ccc(C(=O)c4ccccc4)cc3)c2C(N)=O)C1	3	-4	0	32	51*	-9%
O=C1c2c(Br)c(Br)c(Br)c(Br)c2C(=O)N1c1ccccn1	5	8	1	1	13	·
O=C(CN1C(=O)/C(=C\c2ccccc2Cl)Sc2ccccc21)NCCCN1CCOCC1	-1	7	0	25	7	·
COc1cc(NC(=O)c2cccnc2Sc2ccc(C)c(C)c2)cc(OC)c1OC	-2	2	-3	-7	?	-3%
CC(C)NC(=O)Nc1ccc2c(c1)C(=O)N([C@H](C)CO)C[C@@H](C)[C@H](CN(C)S(=O)(=O)c1ccc(F)cc1)O2	·	·	·	·	14	·
COc1ccc(C)c2sc(N(CCN(C)C)C(=O)c3ccc4ccccc4c3)nc12	0	-5	-3	21	52*	-16%
